Tests used:
[1] = tested on: Mus musculus; assay: Antiinflammatory activity against xylene-induced ear edema in Kunming mouse assessed as reduction in ear swelling weight at 100 mg, ip administered 2 hrs post challenge measured after 30 mins; format: functional
Method in brief: (§1)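 Male Kunming mice (~20 g), fasted 12 h, groups of 6. Compound given i.p.; 30 min later 0.015 mL xylene applied to front and back surfaces of right ear, left ear as control. Killed 2 h after xylene; 7 mm circular ear sections weighed and measured. Swelling taken as weight and thickness over untreated left ear. Mean ± S, one-way ANOVA.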

[2] = tested on: MCF7; assay: Cytotoxicity against human MCF7 cells assessed as growth inhibition after 72 hrs; settings: MCF7, 72 h
[3] = tested on: MDA-MB-231; assay: Cytotoxicity against human MDA-MB-231 cells assessed as growth inhibition after 72 hrs; settings: MDA-MB-231, 72 h
[4] = tested on: Mus musculus; assay: Antiinflammatory activity against xylene-induced ear edema in Kunming mouse assessed as reduction in ear swelling thickness at 100 mg, ip administered 2 hrs post challenge measured after 30 mins; format: functional; method in brief: as §1
[5] = tested on: MCF7; assay: Antiproliferative activity against human MCF-7 cells at 0.63 uM to 10 uM after 20 to 140 hrs; format: functional, cell-based; settings: TDE = time-dependent effect
Method in brief: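 MCF-7 cells in DMEM with 5% FBS, seeded at 7500 cells/mL and grown 3 days before compound addition. Exposed to a range of concentrations for up to 144 h. Biomass measured by glutaraldehyde fixation, crystal violet staining, ethanol extraction and absorbance at 590 nm. Expressed as corrected T/C % = (T−C0)/(C−C0)·100.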

[6] = target: Prostaglandin G/H synthase 1 (Ovis aries) (UniProt P05979); assay: Inhibition of ovine COX-1 at 10 uM by ELISA relative to licofelone
[7] = target: Prostaglandin G/H synthase 2 (Homo sapiens) (UniProt P35354); assay: Inhibition of human COX-2 at 10 uM by ELISA relative to licofelone
[8] = tested on: Mus musculus; assay: Antiinflammatory activity against xylene-induced ear edema in Kunming mouse assessed as reduction in ear swelling weight at 25 mg, […]; format: functional
[9] = tested on: Mus musculus; assay: Antiinflammatory activity against xylene-induced ear edema in Kunming mouse assessed as reduction in ear swelling thickness at 200 mg, ip administered 2 hrs post challenge measured after 30 mins; format: functional; method in brief: as §1
[10] = tested on: Mus musculus; assay: Antiinflammatory activity against xylene-induced ear edema in Kunming mouse assessed as reduction in ear swelling thickness at 25 mg, ip administered 2 hrs post challenge measured after 30 mins; format: functional; method in brief: as §1
[11] = tested on: Mus musculus; assay: Antiinflammatory activity against xylene-induced ear edema in ip dosed Kunming mouse assessed as reduction in ear swelling administered 2 hrs post challenge measured after 30 mins; format: functional, organism-based; method in brief: as §1
[12] = tested on: Mus musculus; assay: Antiinflammatory activity against xylene-induced ear edema in Kunming mouse assessed as reduction in ear swelling weight at 200 mg, […]; format: functional

| Structure (SMILES) | inhibition (INH) [1] [%] | IC50 [2] [µM] | IC50 [3] [µM] | inhibition (INH) [4] [%] | Activity [5] | inhibition [6] [%] | inhibition [7] [%] | inhibition (INH) [8] [%] | inhibition (INH) [9] [%] | inhibition (INH) [10] [%] | inhibition [11] | inhibition (INH) [12] [%] |
| --- | --- | --- | --- | --- | --- | --- | --- | --- | --- | --- | --- | --- |
| Cc1ccccc1C(=O)OCC(=O)c1c(-c2ccc(Cl)cc2)c(-c2ccccc2)c2n1CC(C)(C)C2 | 12.3 | 6.2 | 12.9 | 34.1 | – | – | – | – | – | – | – | – |
| CC1(C)Cc2c(-c3ccccc3)c(-c3ccc(Cl)cc3)c(C(=O)COC(=O)c3ccc([N+](=O)[O-])cc3)n2C1 | 1.8 | 4.8 | 7.3 | 6.5 | – | – | – | – | – | – | – | – |
| CCC(=O)OCC(=O)c1c(-c2ccc(Cl)cc2)c(-c2ccccc2)c2n1CC(C)(C)C2 | 3.5 | 1.7 | 3.1 | 12.3 | tde | 11 | 9 | – | – | – | – | – |
| CC1(C)Cc2c(-c3ccccc3)c(-c3ccc(Cl)cc3)c(C(=O)COC(=O)c3ccc(Cl)cc3Cl)n2C1 | 43.9 | 6.7 | > 50 | 8 | – | – | – | – | – | – | – | – |
| CC(=O)OCC(=O)c1c(-c2ccc(Cl)cc2)c(-c2ccccc2)c2n1CC(C)(C)C2 | 19.3 | 2.5 | 4.4 | 37 | – | 11 | 9 | – | – | – | – | – |
| CC1(C)Cc2c(-c3ccccc3)c(-c3ccc(Cl)cc3)c(C(=O)COC(=O)Cc3ccccc3)n2C1 | 26.3 | 4.7 | > 50 | 35.8 | – | – | – | – | – | – | – | – |
| CC(=O)c1c(-c2ccc(Cl)cc2)c(-c2ccccc2)c2n1CC(C)(C)C2 | 54.4 | 2 | 3.3 | 50.7 | tde | 11 | 9 | – | – | – | – | – |
| Cc1ccc(-c2cc(C(F)(F)F)nn2-c2ccc(S(N)(=O)=O)cc2)cc1 [CELECOXIB] | 46.3 | – | – | 47.9 | – | – | – | – | – | – | – | – |
| Cc1cc(C(=O)OCC(=O)c2c(-c3ccc(Cl)cc3)c(-c3ccccc3)c3n2CC(C)(C)C3)cc([N+](=O)[O-])c1 | 7 | – | – | 26.8 | – | – | – | – | – | – | – | – |
| COc1ccc(C(=O)OCC(=O)c2c(-c3ccc(Cl)cc3)c(-c3ccccc3)c3n2CC(C)(C)C3)cc1 | 15.8 | 11.9 | > 50 | 10.1 | – | – | – | – | – | – | – | – |
| CC1(C)Cc2c(-c3ccccc3)c(-c3ccc(Cl)cc3)c(C(=O)CCl)n2C1 | 28.1 | 5.8 | 35.4 | 24.6 | – | 11 | 9 | – | – | – | – | – |
| CC(C)Cc1ccc(C(C)C(=O)O)cc1 (stereo unspecified) [IBUPROFEN] | 51.2 | – | – | 54.3 | – | – | – | – | – | – | – | – |
| CC1(C)Cc2c(-c3ccccc3)c(-c3ccc(Cl)cc3)c(C(=O)COC(=O)c3ccc(Cl)cc3)n2C1 | 24.6 | 3.9 | > 50 | 29.7 | – | – | – | – | – | – | – | – |
| O=c1[nH]cc(F)c(=O)[nH]1 [FLUOROURACIL] | – | 4.7 | 9.6 | – | – | – | – | – | – | – | – | – |
| CC1(C)Cc2c(-c3ccccc3)c(-c3ccc(Cl)cc3)c(C(=O)COC(=O)c3ccccc3O)n2C1 | 31.6 | 8.2 | > 50 | 14.5 | – | – | – | – | – | – | – | – |
| CC1(C)Cc2c(-c3ccccc3)c(-c3ccc(Cl)cc3)c(C(=O)COC(=O)Cc3ccc(Cl)cc3)n2C1 | 35.1 | 7.1 | > 50 | 37 | – | – | – | – | – | – | – | – |
| CC1(C)Cc2c(-c3ccccc3)c(-c3ccc(Cl)cc3)cn2C1 | – | 5.6 | 19.7 | – | – | – | – | – | – | – | – | – |
| Cc1cccc(C(=O)OCC(=O)c2c(-c3ccc(Cl)cc3)c(-c3ccccc3)c3n2CC(C)(C)C3)c1 | 17.5 | 3.8 | > 50 | 50.7 | – | – | – | – | – | – | – | – |
| CCC(=O)c1c(-c2ccc(Cl)cc2)c(-c2ccccc2)c2n1CC(C)(C)C2 | 24.6 | 8.7 | 19.2 | 22.5 | – | 11 | 9 | – | – | – | – | – |
| CC1(C)Cc2c(-c3ccccc3)c(-c3ccc(Cl)cc3)c(C(=O)COC=O)n2C1 | 19.3 | 1.5 | 1.8 | 20.3 | tde | 11 | 9 | – | – | – | – | – |
| COc1ccccc1C(=O)OCC(=O)c1c(-c2ccc(Cl)cc2)c(-c2ccccc2)c2n1CC(C)(C)C2 | 31.6 | 4.5 | > 50 | 18.1 | – | – | – | – | – | – | – | – |
| CCCCCC(=O)c1c(-c2ccc(Cl)cc2)c(-c2ccccc2)c2n1CC(C)(C)C2 | 14 | 5.4 | 31.3 | 37 | – | 11 | 9 | – | – | – | – | – |
| Cc1ccc(C(=O)OCC(=O)c2c(-c3ccc(Cl)cc3)c(-c3ccccc3)c3n2CC(C)(C)C3)cc1 | 22.8 | > 50 | > 50 | 21 | – | – | – | – | – | – | – | – |
| CC1(C)Cc2c(-c3ccccc3)c(-c3ccc(Cl)cc3)c(CC(=O)O)n2C1 [LICOFELONE] | 43.9 | 5.5 | 36.7 | 52.2 | – | – | – | 33.3 | 74.6 | 49.2 | Dose-dependent effect | 77.2 |
| CC1(C)Cc2c(-c3ccccc3)c(-c3ccc(Cl)cc3)c(C(=O)COC(=O)c3cccc(Cl)c3)n2C1 | 3.5 | 5.2 | > 50 | 1.4 | – | – | – | – | – | – | – | – |
| CC1(C)Cc2c(-c3ccccc3)c(-c3ccc(Cl)cc3)c(C(=O)COC(=O)c3ccccc3Cl)n2C1 | 12.3 | 5.2 | 31.8 | 20.3 | – | – | – | – | – | – | – | – |

From ChEMBL document CHEMBL1687893 (Eur J Med Chem, 2011)
